Laboratory results: ChEMBL document CHEMBL1145303, “The development of novel C-2, C-8, and N-9 trisubstituted purines as inhibitors of TNF-alpha production” (Bioorg Med Chem Lett, 2006)

How the values were obtained:
THP-1 = assay: Inhibition of LPS-stimulated TNFalpha production in THP1 cells; format: functional, cell-based; conditions: Homo sapiens
Method in brief: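 Human monocytic THP-1 cells, 2.0 · 10⁵/well, cultured in duplicate, preincubated 15 min with or without a range of inhibitor concentrations. TNF-α release then stimulated with LPS at 2 µg/ml. Secreted TNF-α measured by ELISA 4 h after stimulation. Cell viability after the 4 h incubation checked by MTS assay.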

[1] = Metabolic stability in Sprague-Dawley rat liver microsomes assessed as percent loss after 4 hrs; format: ADME, Microsome; conditions: hepatocytes, in the assay text read “hepatocytes” for “liver microsomes”, read-out: Activity
Method in brief: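 Plated Sprague–Dawley rat hepatocytes, not microsomes, with matrigel blank plates. Test compound incubated at 37 °C in triplicate, sampled at 0, 2 and 4 h. Samples pooled after incubation into a multi-compound set, internal standard added, reverse-phase LC/MS/MS. The compound/internal-standard area ratio at 4 h divided by the 0 h ratio gives percent loss.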

[2] = Bioavailability in rat; format: ADME, organism-based; conditions: in vivo
[3] = Half life in rat; format: ADME, organism-based; conditions: in vivo

SMILES | IC50 (THP-1) | further results
CCn1c(Nc2ccccc2OC)nc2cnc(Oc3c(F)cccc3F)nc21 | 2050 nM | 
CCn1c(Nc2ccc(C)cc2Cl)nc2cnc(Oc3c(F)cccc3F)nc21 | 273 nM | 
CCn1c(Nc2ccccc2O)nc2cnc(Oc3c(F)cccc3F)nc21 | 906 nM | 
CC(C)n1c(Nc2ccccc2Cl)nc2cnc(Nc3c(F)cccc3F)nc21 | 630 nM | 
CCn1c(C(=O)c2ccccc2Cl)nc2cnc(Oc3c(F)cccc3F)nc21 | 4 nM | metabolised at 4 h [1]: 82%
Cn1c(NC(=O)c2ccccc2Cl)nc2cnc(NC3CCOCC3)nc21 | > 10000 nM | 
CCn1c(Sc2ccccc2Cl)nc2cnc(Oc3c(F)cccc3F)nc21 | 14 nM | metabolised at 4 h [1]: 75%
CCn1c(Nc2ccccc2C)nc2cnc(Oc3c(F)cccc3F)nc21 | 48 nM | bioavailability [2]: 9%; half-life [3]: 1.5 h; metabolised at 4 h [1]: 56%
Cn1c(Nc2ccccc2Cl)nc2cnc(Nc3c(F)cccc3F)nc21 | 1540 nM | 
CCn1c([S+]([O-])c2ccccc2Cl)nc2cnc(Oc3c(F)cccc3F)nc21 (configuration not stated) | > 1000 nM | 
Cn1c(Nc2ccccc2Cl)nc2cnc(Nc3ccc(F)cc3F)nc21 | 6560 nM | 
CCn1c(Nc2cccc(Cl)c2Cl)nc2cnc(Oc3c(F)cccc3F)nc21 | 300 nM | 
CCn1c(C(=O)c2ccccc2F)nc2cnc(Oc3c(F)cccc3F)nc21 | 207 nM | 
CCn1c(Nc2ccccc2N)nc2cnc(Oc3c(F)cccc3F)nc21 | 473 nM | 
Cn1c(Nc2ccccc2Cl)nc2cnc(NC3CCOCC3)nc21 | 6580 nM | 
C[C@H](Nc1ncc2nc(NCc3ccccc3Cl)n(C)c2n1)C(C)(C)O | > 10000 nM | 
CCn1c(Nc2ccccc2Cl)nc2cnc(Nc3ccccc3F)nc21 | 2110 nM | 

SMILES | IC50 (THP-1) | further results
Cn1c(Nc2ccccc2Cl)nc2cnc(Nc3ccccc3F)nc21 | 10000 nM | 
CCn1c(C(O)c2ccccc2Cl)nc2cnc(Oc3c(F)cccc3F)nc21 (configuration not stated) | 169 nM | 
CC(C)n1c(C(=O)c2ccccc2Cl)nc2cnc(Oc3c(F)cccc3F)nc21 | 650 nM | 
CCn1c(Nc2c(Cl)cccc2Cl)nc2cnc(Oc3c(F)cccc3F)nc21 | 100 nM | 
C[C@H](Nc1ncc2nc(NCCc3ccccc3Cl)n(C)c2n1)C(C)(C)O | > 10000 nM | 
CCn1c(Oc2ccccc2Cl)nc2cnc(Oc3c(F)cccc3F)nc21 | 86 nM | 
CCn1c(Nc2ccccc2F)nc2cnc(Oc3c(F)cccc3F)nc21 | 35 nM | metabolised at 4 h [1]: 65%
CC(C)n1c(Nc2ccccc2F)nc2cnc(Oc3c(F)cccc3F)nc21 | 4 nM | bioavailability [2]: 9%; half-life [3]: 1.5 h; metabolised at 4 h [1]: 61%
CCn1c(Nc2ccccc2Cl)nc2cnc(Oc3c(F)cccc3F)nc21 | 69 nM | 
CC(C)(C)n1c(Nc2ccccc2Cl)nc2cnc(Nc3c(F)cccc3F)nc21 | > 1000 nM | 
CCCCn1c(Nc2ccccc2Cl)nc2cnc(Nc3c(F)cccc3F)nc21 | 798 nM | 
Fc1cccc(F)c1Nc1ncc2nc(Nc3ccccc3Cl)n(C3CC3)c2n1 | > 1000 nM | 
CCn1c(Nc2ccc(F)cc2Cl)nc2cnc(Oc3c(F)cccc3F)nc21 | 237 nM | 
CCn1c(Nc2ccccc2Cl)nc2cnc(Nc3c(F)cccc3F)nc21 | 542 nM | 
C[C@H](Nc1ncc2nc(Nc3ccccc3Cl)n(C)c2n1)C(C)(C)O | 3170 nM | 
O=c1ncn2nc(Sc3ccc(F)cc3F)ccc2c1-c1c(Cl)cccc1Cl [NEFLAMAPIMOD] | 56 nM | 
